Assay results taken from ChEMBL document CHEMBL4033798, “Discovery of Novel KRAS-PDEδ Inhibitors by Fragment-Based Drug Design” (J Med Chem, 2018).

system: CAPAN-1; experiment: Antiproliferative activity against KRAS-dependent human Capan1 cells after 48 hrs by CCK8 assay; conditions: CAPAN-1, 48 h

Point of comparison: `O=C1c2cc(F)ccc2N(CC2CC2)C(c2ccccc2F)N1C1CCN(CCCn2ccnc2-c2ccccc2)CC1` (stereo not drawn), IC50 8.8 µM. Against it:
- O=C1c2cc(F)ccc2NC(c2ccccc2F)N1C1CCN(CCCn2ccnc2-c2ccccc2)CC1 (stereo not drawn) — 3.7-fold higher, 33 µM
- Cc1nccn1CCOc1ccc(N2C(=O)c3ccccc3NC2c2ccccc2F)cc1 (stereo not drawn) — higher, > 100 µM
- Cc1nccn1CCOc1ccc(N2C(=O)c3ccccc3NC2c2ccccn2)cc1 (stereo not drawn) — higher, > 100 µM
- O=C1c2ccccc2NC(c2ccccc2F)N1c1ccc(OCCn2c(-c3ccccc3)nc3ccccc32)cc1 (stereo not drawn) — higher, > 100 µM
- COc1ccc2c(c1)NC(c1ccccc1F)N(C1CCN(CCCn3ccnc3-c3ccccc3)CC1)C2=O (stereo not drawn) — 9.3-fold higher, 82 µM
- Cc1ccc2c(c1)C(=O)N(CCOc1ccc(-c3nc4ccccc4n3Cc3ccncc3)cc1)C(c1ccccc1F)N2 (stereo not drawn) — higher, > 100 µM
- Cc1ccc2c(c1)C(=O)N(C1CCN(CCCn3ccnc3-c3ccccc3)CC1)C(c1ccccc1F)N2 (stereo not drawn) — 4.8-fold higher, 42 µM
- COc1ccc2c(c1)NC(c1ccccc1F)N(CCOc1ccc(-c3nc4ccccc4n3Cc3ccncc3)cc1)C2=O (stereo not drawn) — higher, > 100 µM
- O=C1c2cc(F)ccc2N(CC2CCCCC2)C(c2ccccc2F)N1C1CCN(CCCn2ccnc2-c2ccccc2)CC1 (stereo not drawn) — 6.2-fold higher, 54.6 µM
- O=C1c2ccc(Cl)cc2NC(c2ccccc2F)N1CCOc1ccc(-c2nc3ccccc3n2Cc2ccncc2)cc1 (stereo not drawn) — higher, > 100 µM
- O=C1c2ccccc2NC(c2ccccc2F)N1c1ccc(OCCn2ccnc2-c2ccccc2)cc1 (stereo not drawn) — higher, > 100 µM
- O=C1c2ccccc2NC(c2ccccc2F)N1c1ccc(OCCn2ccnc2)cc1 (stereo not drawn) — higher, > 100 µM
- Cc1ccc2c(c1)NC(c1ccccc1F)N(C1CCN(CCCn3ccnc3-c3ccccc3)CC1)C2=O (stereo not drawn) — 8.9-fold higher, 78 µM
- O=C1c2cc(F)ccc2N(CC2CCCC2)C(c2ccccc2F)N1C1CCN(CCCn2ccnc2-c2ccccc2)CC1 (stereo not drawn) — within 1.5-fold, 12.4 µM
- CN1c2ccc(F)cc2C(=O)N(C2CCN(CCCn3ccnc3-c3ccccc3)CC2)C1c1ccccc1F (stereo not drawn) — 5.3-fold higher, 47 µM
- O=C1c2ccccc2NC(c2ccccc2F)N1C1CCN(CCCn2ccnc2-c2ccccc2)CC1 (stereo not drawn) — 3.9-fold higher, 34 µM
- O=C1c2cc(F)ccc2NC(c2ccccc2F)N1CCOc1ccc(-c2nc3ccccc3n2Cc2ccncc2)cc1 (stereo not drawn) — higher, > 100 µM
- O=C1c2ccc(F)cc2NC(c2ccccc2F)N1CCOc1ccc(-c2nc3ccccc3n2Cc2ccncc2)cc1 (stereo not drawn) — higher, > 100 µM
- O=C1c2ccccc2NC(c2ccccn2)N1c1ccc(OCCn2ccnc2-c2ccccc2)cc1 (stereo not drawn) — 5.9-fold higher, 52 µM
- O=C1c2ccc(F)cc2NC(c2ccccc2F)N1C1CCN(CCCn2ccnc2-c2ccccc2)CC1 (stereo not drawn) — 4-fold higher, 35 µM
- Cc1ccc(-n2nc3c(=O)n(CCCC(=O)NCC(C)c4ccccc4)nc(C)c3c2C)cc1 (stereo not drawn) — 5.5-fold higher, 48 µM
- COc1ccc2c(c1)C(=O)N(C1CCN(CCCn3ccnc3-c3ccccc3)CC1)C(c1ccccc1F)N2 (stereo not drawn) — 8.4-fold higher, 74 µM
- O=C1c2ccccc2NC(c2ccccn2)N1c1ccc(OCCn2c(-c3ccccc3)nc3ccccc32)cc1 (stereo not drawn) — higher, > 100 µM
- O=C1c2cc(F)ccc2N(CC2CCC2)C(c2ccccc2F)N1C1CCN(CCCn2ccnc2-c2ccccc2)CC1 (stereo not drawn) — within 1.5-fold, 11.6 µM
- O=C1c2cc(Cl)ccc2NC(c2ccccc2F)N1CCOc1ccc(-c2nc3ccccc3n2Cc2ccncc2)cc1 (stereo not drawn) — higher, > 100 µM
- Cc1nc2ccccc2n1CCOc1ccc(N2C(=O)c3ccccc3NC2c2ccccc2F)cc1 (stereo not drawn) — higher, > 100 µM
- O=C1c2ccccc2NC(c2ccccn2)N1c1ccc(OCCn2ccnc2)cc1 (stereo not drawn) — higher, > 100 µM
- O=C1c2ccccc2NC(c2ccccc2F)N1CCOc1ccc(-c2nc3ccccc3n2Cc2ccncc2)cc1 (stereo not drawn) — higher, > 100 µM

system: CAPAN-1; experiment: Induction of apoptosis in KRAS-dependent human Capan1 cells at 10 uM incubated for 48 hrs by Annexin-V FITC/propidium iodide staining-based flow cytometry (reference value: 3.51%); format: functional; conditions: not given
Summary of the method: (§1)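 Capan-1 cells were exposed to compound for 48 h, with 0.1% DMSO as the vehicle control. The read-out is the percentage of apoptotic cells. Compounds were tested at 10, 25 or 50 μM.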

With `O=C1c2cc(F)ccc2N(CC2CC2)C(c2ccccc2F)N1C1CCN(CCCn2ccnc2-c2ccccc2)CC1` (stereo not drawn) the Activity was 17.95%.

system: CAPAN-1; experiment: Induction of apoptosis in KRAS-dependent human Capan1 cells at 50 uM incubated for 48 hrs by Annexin-V FITC/propidium iodide staining-based flow cytometry (reference value: 3.51%); format: functional; conditions: not given; summary of the method: as §1

With `Cc1ccc(-n2nc3c(=O)n(CCCC(=O)NCC(C)c4ccccc4)nc(C)c3c2C)cc1` (stereo not drawn) the Activity was 20.5%.

system: CAPAN-1; experiment: Induction of apoptosis in KRAS-dependent human Capan1 cells at 25 uM incubated for 48 hrs by Annexin-V FITC/propidium iodide staining-based flow cytometry (reference value: 3.51%); format: functional; conditions: not given; summary of the method: as §1

With `O=C1c2cc(F)ccc2N(CC2CC2)C(c2ccccc2F)N1C1CCN(CCCn2ccnc2-c2ccccc2)CC1` (stereo not drawn) the Activity was 36.4%.

system: CAPAN-1; experiment: Induction of apoptosis in KRAS-dependent human Capan1 cells after 48 hrs by Annexin-V FITC/propidium iodide staining-based flow cytometry; format: functional, cell-based; conditions: not given; summary of the method: as §1

With `O=C1c2cc(F)ccc2N(CC2CC2)C(c2ccccc2F)N1C1CCN(CCCn2ccnc2-c2ccccc2)CC1` (stereo not drawn) the Activity was “Dose-dependent effect”.
